One may read the pKa as the pH at which an ionisable group is half protonated. Usually Ki stands for a dissociation constant, usually derived from enzyme kinetics or from competition with a known ligand. Read a high Ki as lower affinity.

Data set [1] is described as follows: Metabolic stability in CD1 mouse liver S9 fraction assessed as compound remaining at 5 mM by HPLC analysis. In kind it is ADME, subcellular. The settings on record: read-out: Stability.
The subject of data set [2] is Serum. The data set can be described thus: Metabolic stability in human serum assessed as compound decomposed at 5 mM by HPLC analysis. In kind it is ADME. The settings on record: 5000 µM.
The nature of data set [3]: Retention time of compound by HPLC analysis. The format is physicochemical.
Data set [4] is described as follows: Drug level in HEPES buffer treated with 200 uM (S)-4-(trifluoromethyl)phenyl 3-(2-amino-4-methylpentanamido)propane-1-sulfonate in presence of aeromonas proteolytica aminopeptidase by spectrophotometry. In kind it is ADME. The settings on record: vibrio proteolyticus. Put shortly:
(§1)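 Each substrate (50 or 200 μM) was incubated with AAP (1.05 units/mL) in 50 mM HEPES (pH 8.0) containing 2% DMSO for varying periods. Release of the corresponding phenol was monitored over time.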

For data set [5], the system named is Serum. In words: Drug level in human serum treated with 5 mM (S)-2-methylquinolin-8-yl 3-(2-amino-4-methylpentanamido)propane-1-sulfonate after 24 hrs by HPLC analysis. In kind it is ADME, cell-free.
In a further data set the test system is Liver. In words: Drug level in CD1 mouse liver S9 fraction treated with 5 mM (S)-2-methylquinolin-8-yl 3-(2-amino-4-methylpentanamido)propane-1-sulfonate after 3 hrs by HPLC analysis. The format is ADME, subcellular. The settings on record: s9, 3 h.
Data set [6] in a line: Drug level in HEPES buffer treated with 200 uM (S)-4-sulfamoylphenyl 3-(2-amino-4-methylpentanamido)propane-1-sulfonate in presence of aeromonas proteolytica aminopeptidase by spectrophotometry. In kind it is ADME. The settings on record: vibrio proteolyticus. A digest of the protocol: as §1
A short description of data set [7]: Drug metabolism in HEPES buffer assessed as aeromonas proteolytica aminopeptidase-mediated 4-(trifluoromethyl)phenol formation at 200 uM by spectrophotometry. In kind it is ADME. The settings on record: vibrio proteolyticus. Put shortly: as §1
Data set [8] is described as follows: Dissociation constant, pKa of the compound. In kind it is physicochemical.
Data set [9] in a line: Drug metabolism in HEPES buffer assessed as aeromonas proteolytica aminopeptidase-mediated Isothiazolidine 1,1-dioxide formation at 200 uM by spectrophotometry. In kind it is ADME. The settings on record: vibrio proteolyticus.
Data set [10] in a line: Drug metabolism in HEPES buffer assessed as aeromonas proteolytica aminopeptidase-mediated 4-chlorophenol formation at 200 uM by spectrophotometry. In kind it is ADME. The settings on record: vibrio proteolyticus. Put shortly: as §1
A short description of data set [11]: Drug metabolism in HEPES buffer assessed as aeromonas proteolytica aminopeptidase-mediated compound hydrolysis at 2 mM by spectrophotometry. In kind it is ADME. The settings on record: vibrio proteolyticus, 2000 µM.
Data set [12] in a line: Inhibition of aeromonas proteolytica aminopeptidase using L-leucine-p-nitroanilide as substrate by spectrophotometry. Also noted: species or system Vibrio proteolyticus.
Data set [13] in a line: Drug level in HEPES buffer treated with 2 mM (S)-2-methylquinolin-8-yl 3-(2-amino-4-methylpentanamido)propane-1-sulfonate for 12 hrs in presence of aeromonas proteolytica aminopeptidase by spectrophotometry. The settings on record: vibrio proteolyticus. The format is ADME.
Data set [14] in a line: Drug level in HEPES buffer treated with 50 uM (S)-2-methylquinolin-8-yl 3-(2-amino-4-methylpentanamido)propane-1-sulfonate in presence of aeromonas proteolytica aminopeptidase by spectrophotometry. In kind it is ADME. The settings on record: vibrio proteolyticus. Put shortly:
as §1

Data set [15] can be described thus: Drug level in HEPES buffer treated with 200 uM (S)-4-chlorophenyl 3-(2-amino-4-methylpentanamido)propane-1-sulfonate in presence of aeromonas proteolytica aminopeptidase by spectrophotometry. The format is ADME. The settings on record: vibrio proteolyticus. A digest of the protocol: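 Compound at 200 μM incubated for a given period with Aeromonas proteolytica aminopeptidase (1.05 units/mL) in 50 mM HEPES, pH 8.0, containing 2% DMSO. Liberation of the corresponding phenol was followed over time to evaluate the intramolecular cyclization rate k₂.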

Data set [16] can be described thus: Inhibition of aeromonas proteolytica aminopeptidase at 5 uM incubated at pH 8 and 30 degC followed by addition of 50 uM L-leucine-p-nitroanilide substrate by spectrophotometry. The settings on record: vibrio proteolyticus, pH 8, 5 µM. Put shortly: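 The prodrug (5 μM) was preincubated with AAP (0.02 units/mL) at pH 8.0 and 30 °C for set times in 10 mM HEPES (pH 8.0) containing 2% DMSO. L-leucine-p-nitroanilide (50 μM) was then added, and its hydrolysis was followed at 25 °C by ΔAbs405 from released p-nitroaniline (ε405 = 10300). In the control, the prodrug was preincubated without enzyme, and AAP was added together with the substrate.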

The nature of data set [17]: Drug metabolism in HEPES buffer assessed as aeromonas proteolytica aminopeptidase-mediated 4-hydroxybenzenesulfonamide formation at 200 uM by spectrophotometry. The settings on record: vibrio proteolyticus. The format is ADME. Put shortly:
as §1

Data set [18] in a line: Drug metabolism in CD1 mouse S9 fraction assessed as 2-methylquinolin-8-yl 3-aminopropane-1-sulfonate formation at 5 mM after 3 hrs by HPLC analysis. The format is ADME, Liver. The settings on record: s9, 3 h, 5000 µM.
Data set [19] relates to Serum. In words: Drug metabolism in human serum assessed as 2-methylquinolin-8-yl 3-aminopropane-1-sulfonate formation at 5 mM after 24 hrs by HPLC analysis. The format is ADME, cell-free. The settings on record: 5000 µM.
Data set [20] is described as follows: Drug metabolism in HEPES buffer assessed as aeromonas proteolytica aminopeptidase-mediated 2-methylquinolin-8-ol formation at 2 mM after 12 hrs by spectrophotometry. The settings on record: vibrio proteolyticus, 2000 µM. The format is ADME.
Data set [21] relates to Serum. In words: Drug metabolism in human serum assessed as 2-methylquinolin-8-ol formation at 5 mM after 24 hrs by HPLC analysis. The format is ADME, cell-free. The settings on record: 5000 µM.
The nature of data set [22]: Drug metabolism in HEPES buffer assessed as aeromonas proteolytica aminopeptidase-mediated Isothiazolidine 1,1-dioxide formation at 50 uM by spectrophotometry. In kind it is ADME. The settings on record: vibrio proteolyticus.
The nature of data set [23]: Metabolic stability in human serum assessed as compound decomposed at 5 mM after 24 hrs by HPLC analysis. In kind it is ADME. The settings on record: read-out: Drug metabolism.
Data set [24] is described as follows: Drug metabolism in HEPES buffer assessed as aeromonas proteolytica aminopeptidase-mediated Isothiazolidine 1,1-dioxide formation at 2 mM after 12 hrs by spectrophotometry. In kind it is ADME. The settings on record: vibrio proteolyticus, 2000 µM.
Data set [25] in a line: Drug metabolism in HEPES buffer assessed as aeromonas proteolytica aminopeptidase-mediated 2-methylquinolin-8-ol formation at 50 uM by spectrophotometry. The format is ADME. The settings on record: vibrio proteolyticus. A digest of the protocol:
as §1

A short description of data set [26]: Drug metabolism in HEPES buffer assessed as aeromonas proteolytica aminopeptidase-mediated 5-chloroquinolin-8-yl 3-chloropropane-1-sulfonate formation at 2 mM after 12 hrs by spectrophotometry. In kind it is ADME. The settings on record: vibrio proteolyticus, 2000 µM.
Data set [27] in a line: Drug metabolism in HEPES buffer assessed as aeromonas proteolytica aminopeptidase-mediated 5-chloroquinolin-8-yl 4-chlorobutane-1-sulfonate formation at 2 mM after 12 hrs by spectrophotometry. In kind it is ADME. The settings on record: vibrio proteolyticus, 2000 µM.
Data set [28] in a line: Drug metabolism in HEPES buffer assessed as aeromonas proteolytica aminopeptidase-mediated compound hydrolysis at 1.3 mM by spectrophotometry. In kind it is ADME. The settings on record: vibrio proteolyticus, 1300 µM.

As for `Cc1ccc2cccc(OS(=O)(=O)CCCN=[N+]=[N-])c2n1`, the remaining in [1] was determined as 88%. Moreover, the Stability entry with Serum [2] is recorded as “Stable”. The same compound had a Retention_time in [3] of 17.5 min.

Consider `Oc1ccc(C(F)(F)F)cc1`, for which the Drug metabolism result in data set [4] was “metabolite_detected”.

As for `Cc1ccc2cccc(OS(=O)(=O)CCCN)c2n1`, the Drug metabolism result in the data set on Serum [5] and in the data set on Liver was “metabolite_detected” throughout. Besides, the Retention_time in [3] came out at 6.5 min.

For `NS(=O)(=O)c1ccc(O)cc1`, the Drug metabolism result in [6] is listed as “metabolite_detected”.

In the case of `CC(C)C[C@H](N)C(=O)NCCCS(=O)(=O)Oc1ccc(C(F)(F)F)cc1`, the Drug metabolism result in data set [7] and in data set [9] was “metabolite_detected” in each case. The compound also registered a pKa in [8] of 8.9.

Regarding `CC(C)C[C@H](N)C(=O)NCCCS(=O)(=O)Oc1ccc(Cl)cc1`, the Drug metabolism entry in data set [10] and in [9] was “metabolite_detected” each time. The compound also yielded a pKa in data set [8] of 9.6.

As for `Cc1ccc2cccc(OS(=O)(=O)CCCCNC(=O)[C@@H](N)CC(C)C)c2n1`, the Drug metabolism result in data set [11] is listed as “metabolite_detected”.

`Oc1ccc(Cl)c2cccnc12` [CLOXYQUIN] gave a Ki in data set [12] of 190 nM. This lies in the sub-micromolar range.

Turning to `Cc1ccc2cccc(O)c2n1` [8-HYDROXY QUINALDINE], the Drug metabolism result (with Serum [5]; in data set [13]; in data set [14]) was “metabolite_detected” in each case. In addition, in [3], the Retention_time was 4.6 min.

Consider `O=S1(=O)CCCN1`, for which the Drug metabolism entry in data set [15], in data set [6], in data set [13], in data set [14] and in data set [4] was “metabolite_detected” throughout.

As for `CC(C)C[C@H](N)C(=O)NCCCCS(=O)(=O)Oc1ccc(Cl)c2cccnc12`, the “inhibition (INH)” value in data set [16] is reported as “Active”.

For `CC(C)C[C@H](N)C(=O)NCCCS(=O)(=O)Oc1ccc(Cl)c2cccnc12`, the “inhibition (INH)” value in [16] is “Active”.

In the case of `CC(C)C[C@H](N)C(=O)NCCCS(=O)(=O)Oc1ccc(S(N)(=O)=O)cc1`, the Drug metabolism entry in [17] and in [9] was “metabolite_detected” throughout. In data set [8], this compound displayed a pKa of 8.3.

Turning to `Cc1ccc2cccc(OS(=O)(=O)CCCNC(=O)[C@@H](N)CC(C)C)c2n1`, the Drug metabolism entry (in [18]; in the data set on Serum [19]; in [20]; in the data set on Serum [21]; in data set [22]; in data set [24]) was “metabolite_detected” in each case. For the same compound, the results for the Drug metabolism entry in data set [25], in data set [26] and in data set [27] were “metabolite_detected”, “metabolite_notdetected” and “metabolite_notdetected”, respectively. Besides, the metabolised at 24 h, 5000 µM in [23] came out at 35%. The same compound yielded a Retention_time in [3] of 21 min. Moreover, the pKa in data set [8] worked out at 10.9.

Take `Oc1ccc(Cl)cc1` [PARACHLOROPHENOL]: the Drug metabolism entry in data set [15] is “metabolite_detected”.

As to `Cc1ccc2cccc(OS(=O)(=O)CCNC(=O)[C@@H](N)CC(C)C)c2n1`, the Drug metabolism entry in [28] is reported as “metabolite_detected”.

The values are drawn from ChEMBL document CHEMBL3745632, “Development of a novel sulfonate ester-based prodrug strategy” (Bioorg Med Chem Lett, 2016).
